This is an account of results in ChEMBL document CHEMBL2163331, “Multidrug resistance reversal and apoptosis induction in human colon cancer cells by some flavonoids present in citrus plants” (J Nat Prod, 2012).

Data set [1] can be described thus: Induction of apoptosis in human […] cells assessed as activation of caspase-3 at 15 uM after 48 hrs relative to control. The class given is functional. Put shortly: (§1)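 LoVo (sensitive) or LoVo/Dx (doxorubicin-selected; kept in 100 ng/mL doxorubicin) cells, 800 000/well, attached 24 h, then exposed to compound in fresh medium for 48 h. Cells scraped and pelleted. Caspase-3 activity read colorimetrically at A405 as pNA released from DEVD-pNA (commercial kit). Reported as ratio of treated to medium-only control. Triplicate, means ± SD, Student's t test.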

Data set [2] can be described thus: Induction of apoptosis in human […] cells assessed as necrotic cells at 15 uM after 48 hrs by annexin-V and propidium iodide staining based flow cytometry (reference value: 9.57 +/- 2.83%). The class given is functional. A general note: Flow cytometry measures light scatter and fluorescence of single cells or particles in a stream.
A short description of data set [3]: Induction of apoptosis in human […] cells assessed as apoptotic cells at 15 uM after 48 hrs by annexin-V and propidium iodide staining based flow cytometry (reference value: 6.16 +/- 1.67%). The class given is functional.
Data set [4] has as its system LoVo. Put plainly: Induction of apoptosis in human drug-sensitive LoVo cells assessed as necrotic cells at 15 uM after 48 hrs by annexin-V and propidium iodide staining based flow cytometry (reference value: 10.44 +/- 3.23%). The class given is functional.
Data set [5] concerns LoVo. Put plainly: Induction of apoptosis in human drug-sensitive LoVo cells assessed as apoptotic cells at 15 uM after 48 hrs by annexin-V and propidium iodide staining based flow cytometry (reference value: 6.68 +/- 1.77%). The class given is functional.
The test system of data set [6] is LoVo. Put plainly: Induction of apoptosis in human drug-sensitive LoVo cells assessed as activation of caspase-3 at 15 uM after 48 hrs relative to control. The class given is functional. Put shortly: as §1
A short description of data set [7]: Induction of apoptosis in human […] cells assessed as necrotic cells at 100 uM after 48 hrs by annexin-V and propidium iodide staining based flow cytometry (reference value: 9.57 +/- 2.83%). The class given is functional.
Data set [8] can be described thus: Induction of apoptosis in human […] cells assessed as apoptotic cells at 100 uM after 48 hrs by annexin-V and propidium iodide staining based flow cytometry (reference value: 6.16 +/- 1.67%). The class given is functional.
For data set [9], the system named is LoVo. Put plainly: Induction of apoptosis in human drug-sensitive LoVo cells assessed as necrotic cells at 100 uM after 48 hrs by annexin-V and propidium iodide staining based flow cytometry (reference value: 10.44 +/- 3.23%). The class given is functional.
Data set [10] has as its system LoVo. Put plainly: Induction of apoptosis in human drug-sensitive LoVo cells assessed as apoptotic cells at 100 uM after 48 hrs by annexin-V and propidium iodide staining based flow cytometry (reference value: 6.68 +/- 1.77%). The class given is functional.
Data set [11] deals with LoVo/DX. In words: Cytotoxicity against human drug-resistant LoVo/DX cells after 72 hrs by SRB assay. It is filed as functional, cell-based. Put shortly:
(§2)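 Cells seeded at 30 000/well, attached 60 min at 37 °C, then compound added in an equal volume of medium and incubated 72 h. Read by sulforhodamine B at A492. Survival = A492 treated / A492 medium-only control × 100%. DMSO was at most 0.3% in samples. Triplicate experiments, means ± SD, Student's t test.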
(Sulforhodamine B stains cellular protein and so reports cell mass.)

For data set [12], the system named is LoVo. In words: Cytotoxicity against human drug-sensitive LoVo cells after 72 hrs by SRB assay. The class given is functional, cell-based. Put shortly:
as §2

The target in data set [13] is T1, ATP-dependent translocase ABCB1 (Homo sapiens, UniProt P08183). Put plainly: Inhibition of p-glycoprotein in human LoVo/DX cells assessed accumulation of rhodamine 123 at 5 to 100 uM after 60 mins by fluorescence assay. The note with it: 1 h.
The nature of data set [14]: Induction of apoptosis in human […] cells assessed as activation of caspase-3 at 100 uM after 48 hrs relative to control. The class given is functional. The method, boiled down:
(§3)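 Cells seeded at 800 000/well and allowed to attach 24 h. Compound added in fresh medium, then 48 h incubation. Cells scraped and centrifuged, and caspase-3 activity measured colorimetrically by pNA release from DEVD-pNA (A405) with a kit. Result expressed as a ratio to a medium-only control. Triplicate, means ± SD.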

A short description of data set [15]: Induction of apoptosis in human […] cells assessed as activation of caspase-3 at 75 uM after 48 hrs relative to control. The class given is functional. Put shortly: as §3
A short description of data set [16]: Induction of apoptosis in human […] cells assessed as activation of caspase-3 at 25 uM after 48 hrs relative to control. The class given is functional. Put shortly:
as §3

The test system of data set [17] is LoVo. In words: Induction of apoptosis in human drug-sensitive LoVo cells assessed as activation of caspase-3 at 100 uM after 48 hrs relative to control. It is filed as functional. The method, boiled down:
as §3

The subject of data set [18] is LoVo. Put plainly: Induction of apoptosis in human drug-sensitive LoVo cells assessed as activation of caspase-3 at 75 uM after 48 hrs relative to control. The class given is functional. Put shortly: as §3
A short description of data set [19]: Induction of apoptosis in human […] cells assessed as necrotic cells at 75 uM after 48 hrs by annexin-V and propidium iodide staining based flow cytometry (reference value: 9.57 +/- 2.83%). It is filed as functional.
Data set [20] can be described thus: Induction of apoptosis in human […] cells assessed as necrotic cells at 25 uM after 48 hrs by annexin-V and propidium iodide staining based flow cytometry (reference value: 9.57 +/- 2.83%). The class given is functional.
The nature of data set [21]: Induction of apoptosis in human […] cells assessed as apoptotic cells at 75 uM after 48 hrs by annexin-V and propidium iodide staining based flow cytometry (reference value: 6.16 +/- 1.67%). It is filed as functional.
The nature of data set [22]: Induction of apoptosis in human […] cells assessed as apoptotic cells at 25 uM after 48 hrs by annexin-V and propidium iodide staining based flow cytometry (reference value: 6.16 +/- 1.67%). It is filed as functional.
The test system of data set [23] is LoVo. Put plainly: Induction of apoptosis in human drug-sensitive LoVo cells assessed as necrotic cells at 75 uM after 48 hrs by annexin-V and propidium iodide staining based flow cytometry (reference value: 10.44 +/- 3.23%). It is filed as functional.
The test system of data set [24] is LoVo. In words: Induction of apoptosis in human drug-sensitive LoVo cells assessed as necrotic cells at 25 uM after 48 hrs by annexin-V and propidium iodide staining based flow cytometry (reference value: 10.44 +/- 3.23%). It is filed as functional.
The subject of data set [25] is LoVo. Put plainly: Induction of apoptosis in human drug-sensitive LoVo cells assessed as apoptotic cells at 75 uM after 48 hrs by annexin-V and propidium iodide staining based flow cytometry (reference value: 6.68 +/- 1.77%). The class given is functional.
In data set [26] the test system is LoVo. Put plainly: Induction of apoptosis in human drug-sensitive LoVo cells assessed as apoptotic cells at 25 uM after 48 hrs by annexin-V and propidium iodide staining based flow cytometry (reference value: 6.68 +/- 1.77%). The class given is functional.
In data set [27] the target is T1, ATP-dependent translocase ABCB1. In words: Inhibition of p-glycoprotein in human LoVo/DX cells assessed as potentiation of doxorubicin-induced cytotoxicity at 5 uM after 72 hrs by SRB assay. It is filed as cell-based. The method, boiled down: (§4)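 Doxorubicin cytotoxicity measured with and without 5 μM modulator by SRB over 72 h. Cells seeded at 30 000/well and attached 60 min at 37 °C before treatment. Survival taken as A492 treated / A492 control × 100%. Three experiments, means ± SD, Student's t test (p < 0.05).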

Data set [28] deals with LoVo. In words: Potentiation of doxorubicin-induced cytotoxicity in human LoVo cells at 5 uM after 72 hrs by SRB assay. The class given is functional, cell-based. The method, boiled down: as §4
The subject of data set [29] is LoVo. In words: Induction of apoptosis in human drug-sensitive LoVo cells assessed as activation of caspase-3 at 25 uM after 48 hrs relative to control. It is filed as functional. Put shortly:
as §3

Data set [30] deals with T1, ATP-dependent translocase ABCB1. In words: Inhibition of p-glycoprotein in human LoVo/DX cells assessed nuclear accumulation of doxorubicin at 100 uM after 60 mins by fluorescence assay. It is filed as cell-based. Conditions: 1 h. Put shortly:
(§5)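 Cells seeded at 15 000/well and cultured 48 h. Fresh F12 medium with 50 μM doxorubicin (plus 100 μM modulator) added for 60 min at 37 °C. Cells washed, then imaged by fluorescence microscopy (40× objective, excitation 528−553 nm, emission 578−633 nm) under identical illumination.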

For data set [31] the target is unchanged. Put plainly: Inhibition of p-glycoprotein in human LoVo/DX cells assessed accumulation of rhodamine 123 at 75 to 100 uM after 60 mins by fluorescence assay. The class given is cell-based. Conditions: 1 h. Put shortly:
(§6)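 Cells at 300 000/mL in serum- and phenol red-free medium, preincubated 15 min at room temperature with modulator (5−100 μM). Rhodamine 123 then added (final 2 μM) for 60 min at 37 °C. Washed cells read by flow cytometry (488 nm excitation, 530/30 nm), 5000 events. FIR = (LoVo/Dx treated/control)/(LoVo treated/control). Triplicate.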

For data set [32], the system named is LoVo. Put plainly: Inhibition of rhodamine 123 accumulation in human LoVo cells at 75 to 100 uM after 60 mins by fluorescence assay. The class given is functional, cell-based. The method, boiled down:
as §6

Data set [33] concerns LoVo. In words: Inhibition of doxorubicin intracellular accumulation in human LoVo cells at 100 uM after 60 mins by fluorescence assay. It is filed as functional, cell-based. The method, boiled down: as §5

The source made the active and inactive calls. The rule behind the calls is not given here.

T1 sequence (P08183 whole entry): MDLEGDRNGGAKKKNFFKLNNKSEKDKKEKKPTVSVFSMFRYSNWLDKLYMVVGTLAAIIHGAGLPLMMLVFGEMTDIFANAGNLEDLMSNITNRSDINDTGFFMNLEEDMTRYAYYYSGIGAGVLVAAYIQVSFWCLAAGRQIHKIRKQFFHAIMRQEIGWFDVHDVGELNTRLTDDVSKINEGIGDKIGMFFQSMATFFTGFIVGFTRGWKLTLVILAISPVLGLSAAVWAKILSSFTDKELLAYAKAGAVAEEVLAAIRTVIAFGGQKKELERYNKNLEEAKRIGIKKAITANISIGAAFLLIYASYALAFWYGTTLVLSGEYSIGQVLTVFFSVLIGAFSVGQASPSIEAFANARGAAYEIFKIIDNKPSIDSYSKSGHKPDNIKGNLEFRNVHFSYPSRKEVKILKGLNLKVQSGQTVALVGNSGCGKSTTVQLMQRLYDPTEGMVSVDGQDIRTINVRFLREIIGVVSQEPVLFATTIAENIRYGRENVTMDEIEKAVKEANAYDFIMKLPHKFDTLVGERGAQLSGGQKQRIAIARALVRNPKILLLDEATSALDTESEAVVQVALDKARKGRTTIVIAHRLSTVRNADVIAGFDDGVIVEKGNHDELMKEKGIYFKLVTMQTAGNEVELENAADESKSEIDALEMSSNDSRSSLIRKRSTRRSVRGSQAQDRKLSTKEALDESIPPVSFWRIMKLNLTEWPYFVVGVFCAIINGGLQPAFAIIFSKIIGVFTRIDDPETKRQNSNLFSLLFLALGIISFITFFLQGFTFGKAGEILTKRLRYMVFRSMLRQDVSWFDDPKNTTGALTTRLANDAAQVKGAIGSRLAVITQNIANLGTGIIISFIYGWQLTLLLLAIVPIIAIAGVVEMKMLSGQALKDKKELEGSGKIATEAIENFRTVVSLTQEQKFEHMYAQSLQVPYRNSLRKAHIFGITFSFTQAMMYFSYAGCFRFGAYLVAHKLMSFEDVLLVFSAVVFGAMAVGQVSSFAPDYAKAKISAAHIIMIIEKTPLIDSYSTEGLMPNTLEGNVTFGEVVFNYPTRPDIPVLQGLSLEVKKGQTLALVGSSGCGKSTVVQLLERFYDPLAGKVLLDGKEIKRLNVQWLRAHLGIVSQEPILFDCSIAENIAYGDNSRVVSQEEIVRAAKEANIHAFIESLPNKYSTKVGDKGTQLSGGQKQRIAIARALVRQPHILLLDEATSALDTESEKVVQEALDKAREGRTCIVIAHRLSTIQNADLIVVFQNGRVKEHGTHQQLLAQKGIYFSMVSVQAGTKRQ

Consider `CC[C@@]1(O)C(=O)OCc2c1cc1n(c2=O)Cc2cc3ccccc3nc2-1` [CAMPTOTHECIN], for which the figures for the Ratio in [1] and in [6] were 3.83 and 3.4, respectively. The Activity in data set [2] turned out to be 17.96%; in data set [3], 17.56%; in data set [4], 23.81%; in data set [5] it was 17.61%.
Consider `O=C1c2c(O)cc(O)cc2O[C@H](c2ccc(O)cc2)[C@H]1O` [DIHYDROKAEMPFEROL], for which the Activity in [7] is given as 6.83%; in [8], 9.38%; in [9], 10.02%; in data set [10], 10.96%. The result in [11] and in data set [12] was Active. In addition, the “inhibition (INH)” value in data set [13] is reported as “Not Active”.
Regarding `COc1ccc(-c2cc(=O)c3c(OC)c(OC)c(OC)c(OC)c3o2)cc1` [TANGERETIN], the Ratio in [14] was found to be 2.71; in data set [15], 2.37; in [16], 2.08; in [17], 2.17; in data set [18], 2.06; in data set [29], 1.04. Besides, the Activity in [19] is 17.45%; in [20], 17.55%; in data set [7], 21.75%; in data set [21], 13.35%; in data set [22] it was 13.87%; in data set [8], 23.05%. The Activity in data set [23] is reported as 29.61%; in data set [24], 25.82%; in [9], 23.75%; in data set [25] it was 12.83%; in [26], 11.57%; in [10], 15.19%. Besides, in data set [27], the outcome was Active. The outcome in data set [28] was inactive. The “inhibition (INH)” value in data set [30] and in [31] was “Active” each time. In addition, the inhibition entry in [32] and in data set [33] was “inactive” throughout. Further, the result in [11] and in data set [12] was Active.
`COc1ccc([C@@H]2CC(=O)c3c(O)cc(OC)cc3O2)cc1`: the Activity was determined as 17.74% in [7], 9.67% in [8], 17.82% in [9] and 14.1% in [10]. The result in data set [11] and in data set [12] was Active. The “inhibition (INH)” value in [13] is on record as “Not Active”.
On to `O=C1C[C@@H](c2ccc(O)cc2)Oc2cc(O)cc(O)c21` [NARINGENIN], for which the Activity worked out at 5.65% in data set [7], 6.98% in [8], 8.16% in data set [9] and 15.44% in data set [10]. For the same molecule, the result in data set [11] and in [12] was Active. Moreover, the “inhibition (INH)” value in data set [13] is given as “Not Active”.
Turning to `COc1cc(O)c2c(c1)O[C@H](c1ccc(O)cc1)CC2=O` [SAKURANETIN], the Activity is recorded as 18.89% in data set [7], 4.87% in data set [8], 25.28% in data set [9] and 18.16% in data set [10]. Further, the outcome in data set [11] and in data set [12] was Active. Moreover, the “inhibition (INH)” value in [13] is on record as “Not Active”.
